This passage reports MIC and Ki results from ChEMBL document CHEMBL1641489, “Syntheses, structures and antibiotic activities of LpxC inhibitors based on the diacetylene scaffold” (Bioorg Med Chem, 2011).

The structures appear in SMILES notation. In brackets after ≈: the same amount, converted by molar mass.

In assay [1] the test system is Escherichia coli. Briefly: Antibacterial activity against Escherichia coli W3110 by NCCLS assay. The class given is functional. Summed up:
(§1)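 Broth microdilution MIC per NCCLS protocol, adapted to 96-well format in LB medium containing 5% DMSO; MIC taken as lowest concentration inhibiting bacterial growth.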

Another assay deals with Pseudomonas aeruginosa. The experiment in a line: Antibacterial activity against Pseudomonas aeruginosa PAO1 by NCCLS assay. Type of assay: functional. The method, boiled down: as §1
Assay [2] relates to Escherichia coli. Briefly: Antibacterial activity against Escherichia coli W3110PA replaced with Pseudomonas aeruginosa lpxC gene by NCCLS assay. Type of assay: functional. The method, boiled down: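 MIC by the NCCLS protocol in LB medium with 5% DMSO. Strain: W3110 with chromosomal lpxC swapped for P. aeruginosa lpxC. The swap was made by λ-red recombination in DY330 and moved into W3110 by P1vir transduction, selecting on LB/agar with 15 μg/mL L-161,240 and 10 mM sodium citrate.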

Assay [3] concerns Escherichia coli. Briefly: Antibacterial activity against Escherichia coli W3110RL replaced with Rhizobium leguminosarum lpxC gene by NCCLS assay. Type of assay: functional. Summed up: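 MIC by the NCCLS protocol in LB medium with 5% DMSO. Strain: E. coli with native lpxC replaced by the R. leguminosarum gene.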
Assay [4] has as its target T1, UDP-3-O-acyl-N-acetylglucosamine deacetylase (Escherichia coli K-12, UniProt P0A725).
T1 sequence (P0A725 whole entry): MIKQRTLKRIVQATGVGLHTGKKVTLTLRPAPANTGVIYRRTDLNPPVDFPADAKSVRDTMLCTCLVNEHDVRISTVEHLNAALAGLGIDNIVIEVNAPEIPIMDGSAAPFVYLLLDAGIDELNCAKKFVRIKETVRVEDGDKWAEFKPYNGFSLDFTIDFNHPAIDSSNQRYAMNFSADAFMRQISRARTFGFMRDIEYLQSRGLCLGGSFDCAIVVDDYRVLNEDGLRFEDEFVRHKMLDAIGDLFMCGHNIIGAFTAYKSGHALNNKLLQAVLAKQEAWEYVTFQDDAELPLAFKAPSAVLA
Briefly: Inhibition of Escherichia coli LpxC.

Usually MIC stands for the lowest concentration found to suppress growth. With `C[C@@H](O)[C@H](NC(=O)c1ccc(C#Cc2ccc(CN3CCOCC3)cc2)cc1)C(=O)NO`, the minimal inhibitory concentration (MIC) is 0.2 µg/mL (≈ 0.457 µM) in the assay with Escherichia coli [1], 1.6 µg/mL (≈ 3.66 µM) in the assay on Pseudomonas aeruginosa, 1.3 µg/mL (≈ 2.97 µM) with Escherichia coli [2] and 125 µg/mL (≈ 286 µM) in the assay on Escherichia coli [3].
Turning to `C[C@@H](O)[C@@H](NC(=O)c1ccc(C#CC#Cc2ccc(N)cc2)cc1)C(=O)NO`, the MIC is 6.3 µg/mL (≈ 16.7 µM) against Escherichia coli [1], over 25 µg/mL with Pseudomonas aeruginosa, over 25 µg/mL in the assay with Escherichia coli [2] and over 25 µg/mL against Escherichia coli [3].
Consider `C[C@@H](O)[C@H](NC(=O)c1ccc(C#CC#Cc2ccc(N)cc2)cc1)C(=O)NO`, for which the minimum inhibitory concentration (MIC) against Escherichia coli [1] worked out at 0.03 µg/mL (≈ 0.0795 µM); in the assay with Pseudomonas aeruginosa, 0.5 µg/mL (≈ 1.32 µM); against Escherichia coli [2], 0.5 µg/mL (≈ 1.32 µM); with Escherichia coli [3], 3.9 µg/mL (≈ 10.3 µM).
In the case of `C[C@H](O)[C@H](NC(=O)c1ccc(C#CC#Cc2ccc(N)cc2)cc1)C(=O)NO`, the MIC stood at 0.07 µg/mL (≈ 0.185 µM) in the assay on Escherichia coli [1], 0.9 µg/mL (≈ 2.38 µM) against Pseudomonas aeruginosa, 0.8 µg/mL (≈ 2.12 µM) against Escherichia coli [2] and 12.5 µg/mL (≈ 33.1 µM) with Escherichia coli [3].
The corresponding values for `C[C@@H](O)[C@H](NC(=O)c1ccc(C#CC#Cc2cccc(N)c2)cc1)C(=O)NO` are 0.06 µg/mL (≈ 0.159 µM), 1.3 µg/mL (≈ 3.44 µM), 1.3 µg/mL (≈ 3.44 µM) and 6.3 µg/mL (≈ 16.7 µM).
On to `C[C@@H](O)[C@H](NC(=O)c1ccc(C#CC#Cc2ccccc2N)cc1)C(=O)NO`, for which the minimal inhibitory concentration (MIC) is 0.5 µg/mL (≈ 1.32 µM) with Escherichia coli [1], 12.5 µg/mL (≈ 33.1 µM) in the assay on Pseudomonas aeruginosa, 8.3 µg/mL (≈ 22 µM) in the assay on Escherichia coli [2] and over 25 µg/mL with Escherichia coli [3].
As for `C[C@@H](O)[C@H](NC(=O)c1ccc(C#CC#Cc2ccccc2)cc1)C(=O)NO`, the MIC against Escherichia coli [1] is 0.05 µg/mL (≈ 0.138 µM); against Pseudomonas aeruginosa, 0.7 µg/mL (≈ 1.93 µM); in the assay on Escherichia coli [2] it was 0.7 µg/mL (≈ 1.93 µM); with Escherichia coli [3], 6.3 µg/mL (≈ 17.4 µM). The Ki in assay [4] (read-out: Ki) was 0.18 nM; in assay [4] (read-out: Ki(app)) it was 0.55 nM.
Turning to `C[C@H](O)[C@@H](NC(=O)c1ccc(C#CC#Cc2ccc(N)cc2)cc1)C(=O)NO`, the MIC is 3.1 µg/mL (≈ 8.21 µM) in the assay with Escherichia coli [1], over 25 µg/mL with Pseudomonas aeruginosa, over 25 µg/mL with Escherichia coli [2] and over 25 µg/mL against Escherichia coli [3].
